H69AR inhibit – growth inhibitors of human H69AR lung tumor cells; AID 598; 6% of 85,000 active; H69AR lung tumor viability, ATP luminescence, 72 h; stronger effect = lower value; viability, % at 10 µM;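 active = viability at or below 40%; inactive = viability above 40%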;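 note: multidrug resistant small cell line overexpressing MRP-1 efflux transporter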
HUVEC inhibit – inhibitors of human endothelial cell proliferation | HUVEC proliferation, CellTiter-Glo luminescence, 72 h; stronger effect = lower value | 1.1% of 86,000 active | viability, % at 10 µM (by protocol);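 active = viability at or below 30%; inactive = viability above 30%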
bCat KO growth – beta-catenin-lacking colon tumor cell growth suppression. viability, % at 10 µM. 1.5% of 140,000 active. HCT116 beta-catenin knockout viability, CellTiter-Glo, 60 h; stronger effect = lower value;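 active = viability at or under a set limit, the compound median less 4 SD, cut at about 6% in these data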
PTEN del growth – PTEN-deleted cell growth suppression | HCT116 PTEN-null viability, CellTiter-Glo, 60 h; stronger effect = lower value | viability, % at 10 µM | 1.2% of 140,000 active | AID 827;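 active = viability at or below a set limit, 4 SD under the median of all tested compounds, cut at about 3.7% in these data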;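 note: PTEN knockout HCT116 line with beta catenin targeted HCT116 as companion control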
Fibroblast inh – blocks proliferation of human lung fibroblasts | LL 47 human lung fibroblast viability, ATP luminescence; stronger effect = lower value | viability, % at 10 µM | 1.1% of 85,000 active | AID 719;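 active = viability at or below 50% in the single dose screen; inactive = viability above 50%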;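 note: compound exposure lasted 72 h before the ATP readout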
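Material: human LL 47 lung fibroblast cells; quantity: 1,150 cells/well; medium: IMEM plus 15% FBS; doses: 0.1% DMSO in all compound wells; timing: overnight attachment after seeding, then 72 h compound exposure at 37 °C; detection: CellTiter-Glo luminescence; measure: % viability of median cell-only signal; controls: cell-only wells, no compound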
Of the large screens only hits and unclear results are named; the others gave an inactive call. This is one part of a sample in which hits are shown more often than they occur.

Cc1ccc(-c2nc(N(C)C3CCN(C)CC3)c3ccccc3n2)cc1	H69AR inhibit 2.7, HUVEC inhibit 4.3, bCat KO growth 1.4, PTEN del growth 1.4, Fibroblast inh 38.3
CCC(=NCc1ccco1)c1c(O)n(C2CCCCC2)c(=O)[nH]c1=O	H69AR inhibit 31.9
CC(C)OCCCNC(=O)c1c(N)n(Cc2cccs2)c2nc3ccccc3nc12	none
c1ccc(Cn2ccnc2)cc1	none
CC(C)CNC(=O)c1c(N)n(Cc2ccco2)c2nc3ccccc3nc12	H69AR inhibit 33.9
CCN(CC)c1ccc(N=Cc2c(O)n(-c3cc(OC)ccc3OC)c(=O)[nH]c2=O)cc1	bCat KO growth 3.0
CN1CSC(=S)N(C)C1	H69AR inhibit 27.7
CN1C[C@H](CNC(=O)OCc2ccccc2)C[C@@H]2c3cccc4c3c(cn4C)C[C@H]21	H69AR inhibit 1.7, HUVEC inhibit 3.9
CCC(CC)C1C(C#N)=C(N)Oc2c1c(=O)oc1ccccc21 (stereo unspecified)	H69AR inhibit 36.7
Cc1ccc2c(c1)N(N=O)CCC2	none (no result: H69AR inhibit, HUVEC inhibit, Fibroblast inh)
CCN(CC)S(=O)(=O)c1ccc(C)c(NCC(=O)Nc2ccc(C#N)c(Cl)c2)c1	none (no result: H69AR inhibit, HUVEC inhibit, Fibroblast inh)
NS(=O)(=O)c1ccc(N=Cc2c(O)n(C3CCCCC3)c(=O)n(C3CCCCC3)c2=O)cc1	H69AR inhibit 0.9, HUVEC inhibit 1.8, Fibroblast inh 38.9 (no result: PTEN del growth)
CCCCC1C(=O)NC(=S)NC1=O	none (no result: H69AR inhibit, HUVEC inhibit, Fibroblast inh)
CN(C)c1ccc(C(=O)c2ccc(N(C)C)cc2)cc1	H69AR inhibit 15.7
CCCCCSc1cc(OC)c(CCN)cc1OC	none (no result: H69AR inhibit, HUVEC inhibit, Fibroblast inh)
COCCCn1c(-c2ccc(OC)cc2)cc(C(=O)NC2CCCCCCC2)c1C	none (no result: H69AR inhibit, HUVEC inhibit, Fibroblast inh)
COc1ccccc1N=Cc1c(O)n(C)c(=O)n(C)c1=O	H69AR inhibit 1.3
CCCCCCCSc1cc(OC)c(CCN(C)C)cc1OC	bCat KO growth 1.2, PTEN del growth 1.3 (no result: H69AR inhibit, HUVEC inhibit, Fibroblast inh)
CC(=O)N1N=C2C3CCN(CC3)C2C1c1cccc2ccccc12 (stereo unspecified)	none (no result: H69AR inhibit, HUVEC inhibit, Fibroblast inh)
O=C(c1ccc2c(c1)ncn2C1CCCCC1)N1CCC2(CC1)OCCO2	H69AR inhibit 17.1
CN1/C(=C\C=C\C2=[N+](C)c3ccc4ccccc4c3C2(C)C)C(C)(C)c2ccccc21	H69AR inhibit 0.1, HUVEC inhibit 2.0, bCat KO growth 0.4, PTEN del growth 0.1, Fibroblast inh 1.6
COc1ccc(C2NCc3ccc4c(c3-n3cccc32)OCO4)cc1O (stereo unspecified)	H69AR inhibit 29.3
CC1OC(NCCc2ccccc2)C(O)C(O)C1O (stereo unspecified)	none (no result: H69AR inhibit, HUVEC inhibit, Fibroblast inh)
N#Cc1ccccc1Cn1cc(C(=O)c2cccs2)c2ccccc21	none
Cn1c(O)c(C=NC2CCN(Cc3ccccc3)CC2)c(=O)n(C)c1=O	none (no result: bCat KO growth, PTEN del growth)
CC/C(=N\N1CCN(C)CC1)c1c(O)[nH]c(=O)[nH]c1=O	none (no result: H69AR inhibit, HUVEC inhibit, Fibroblast inh)
Nc1c(C(=O)NCc2ccco2)c2nc3ccccc3nc2n1CCN1CCCCC1	H69AR inhibit 1.2, HUVEC inhibit 18.9
Cc1ccc(NC2=NCCCS2)c(C)c1C	none (no result: H69AR inhibit, HUVEC inhibit, Fibroblast inh)
COc1ccc2nc(NC3=NCCN3)sc2c1	none (no result: H69AR inhibit, HUVEC inhibit, Fibroblast inh)
O=C(c1cccs1)c1cn(Cc2ccccc2Cl)c2ccccc12	H69AR inhibit 33.6
CN1CCC(N(C)c2ncnc3ccc(Br)cc23)CC1	none
CCN(CC)CCCN=Cc1c(O)n(CCc2ccc(OC)c(OC)c2)c(=O)[nH]c1=O	none
CCn1c(O)c(C=Nc2ccc(S(N)(=O)=O)cc2)c(=O)n(CC)c1=S	none (no result: H69AR inhibit, HUVEC inhibit, Fibroblast inh)
CN1/C(=C\C=Nc2ccccc2)C(C)(C)c2ccccc21	none (no result: H69AR inhibit, HUVEC inhibit, Fibroblast inh)
CCCC(=O)OCC[N+](C)(C)C	none
Cc1cc(C)nc(-n2c(C)nc3cc(Cl)ccc3c2=O)c1	none
CCCNC(=O)c1c(N)n(Cc2ccco2)c2nc3ccccc3nc12	H69AR inhibit 25.9
COC(=O)C1CN(C#N)N(c2ccc(Cl)cc2)C12c1ccccc1-c1ccccc12 (stereo unspecified)	H69AR inhibit 2.3, HUVEC inhibit 2.4, bCat KO growth 1.2, PTEN del growth 1.0, Fibroblast inh 2.1
O=C(c1ccco1)c1cn(Cc2ccc(Cl)cc2)c2ccccc12	H69AR inhibit 10.8
O=C(c1ccccc1)C(CN1CCCC1)c1ccccc1 (stereo unspecified)	bCat KO growth 1.8, PTEN del growth 1.5 (no result: H69AR inhibit, HUVEC inhibit, Fibroblast inh)
Cn1c(O)c(/C=N/c2ccccn2)c(=O)n(C)c1=O	none
NC(=O)c1cn(C2OC(CO)C(O)C2O)c2ncnc(N)c12 (stereo unspecified)	bCat KO growth 2.7, PTEN del growth 3.0 (no result: H69AR inhibit, HUVEC inhibit, Fibroblast inh)
COc1ccc2c(c1OC)C(=O)OC2c1c(O)n(Cc2ccc(F)cc2)c(=O)[nH]c1=O (stereo unspecified)	none
c1ccc(-c2nc(N3CCOCC3)s[n+]2-c2ccccc2)cc1	none (no result: H69AR inhibit, HUVEC inhibit, Fibroblast inh)
Nc1c(C(=O)OCC2CCCO2)c2nc3ccccc3nc2n1Cc1cccs1 (stereo unspecified)	H69AR inhibit 38.5
O=c1[nH]c2ccccc2n1C1CCN(CCCC(c2ccc(F)cc2)c2ccc(F)cc2)CC1	H69AR inhibit 1.7, HUVEC inhibit 2.7, bCat KO growth 1.4, PTEN del growth 1.1
Nc1ccc(C2(c3ccc(N)cc3)CN3CCC2CC3)cc1	none
CCN(CC)c1ccc(N=Cc2c(O)n(CCc3ccc(OC)c(OC)c3)c(=O)[nH]c2=O)cc1	bCat KO growth 2.7 (no result: H69AR inhibit, HUVEC inhibit, Fibroblast inh)
O=C1CC(N2CCC(n3c(=O)[nH]c4ccccc43)CC2)C(=O)N1c1ccc(F)cc1 (stereo unspecified)	none
Cc1[nH]c2c(C(F)(F)F)cccc2c1CCN	H69AR inhibit 17.7
COc1cccc(CCNCc2ccc(SC)cc2)c1	none (no result: H69AR inhibit, HUVEC inhibit, Fibroblast inh)
Nc1c2c(nc3sc4c(c13)CCCC4)CCCCC2	bCat KO growth 4.1 (no result: H69AR inhibit, HUVEC inhibit, Fibroblast inh)
FC(F)(F)c1ccc2c(c1)ncn2C1CCN(Cc2nnnn2C2CCCCC2)CC1	H69AR inhibit 37.3
Clc1ccc(COC(Cn2ccnc2)c2ccc(Cl)cc2Cl)cc1 (stereo unspecified)	H69AR inhibit 26.2, HUVEC inhibit 9.2
Clc1ccc(CSC(Cn2ccnc2)c2ccc(Cl)cc2Cl)cc1 (stereo unspecified)	H69AR inhibit 9.2
O=c1[nH]c(=O)n(CCc2ccccc2)c(O)c1C=NCc1ccc2c(c1)OCO2	H69AR inhibit 34.9
CCOC(=O)C(O)(c1cn(C)c2ccccc12)C(F)(F)F (stereo unspecified)	none
CCOC(=O)C(O)(c1ccc(N(CC)C(=O)COc2ccccc2)cc1)C(F)(F)F (stereo unspecified)	none (no result: H69AR inhibit, HUVEC inhibit, Fibroblast inh)
C#CCN1C(=O)C2(C(C#N)=C(N)OC(C)=C2C(=O)OCc2ccccc2)c2ccccc21 (stereo unspecified)	H69AR inhibit 29.9 (no result: Fibroblast inh)
CCN(CC)S(=O)(=O)c1ccc(N=Cc2c(O)n(-c3ccccc3)c(=O)[nH]c2=O)cc1	none
C=CCn1c(=O)c(C=Nc2cccnc2Cl)c(O)n(CCCC)c1=O	none (no result: H69AR inhibit, HUVEC inhibit, Fibroblast inh)
O=C(NC1CN2CCC1CC2)c1cc(Cl)c([N+](=O)[O-])c2nc[nH]c12 (stereo unspecified)	bCat KO growth 0.8, PTEN del growth 0.6 (no result: H69AR inhibit, HUVEC inhibit, Fibroblast inh)
c1cc2n(c1)-c1c(ccc3c1OCO3)CNC2c1ccc2c(c1)OCO2 (stereo unspecified)	none (no result: H69AR inhibit, HUVEC inhibit, Fibroblast inh)
